Experimental data published in ChEMBL document CHEMBL1146369, “Novel and versatile methodology for synthesis of cyclic imides and evaluation of their cytotoxic, DNA binding, apoptotic inducing activities and molecular modeling study” (Eur J Med Chem, 2007).
pIC50: −log10 of the molar value.

How the values were obtained:
[1] = test system: Vero; assay: Cytotoxicity against Vero cells; type: cell-based; conditions: Chlorocebus sabaeus
How it was run: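 Confluent Vero monolayers in 96-well trays, DMEM with 10% calf serum, exposed in triplicate to 1–500 µM for 48 h at 37 °C. Cells then fixed with 3.7% formaldehyde, rinsed and examined visually. IC50 taken as the concentration causing about 50% loss of monolayer.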

[2] = test system: Neutrophil; assay: Apoptotic activity in human blood neutrophils after 24 hrs; type: functional; set-up: concentration or dose not given beside the values
How it was run: (§1)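 Neutrophils (>98% pure) isolated from peripheral blood of healthy donors by dextran sedimentation and discontinuous plasma Percoll gradients. Cultured at 37 °C, 5% CO2 in RPMI 1640 with 10% autologous platelet-rich-plasma-derived serum. Compound given at 50 µM in DMSO; controls were untreated cells and 0.01% DMSO. Apoptosis scored by May-Grunwald Giemsa morphology, 500 cells/slide, at 0–72 h. Mean ± SD, n = 3-5.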

[3] = test system: Neutrophil; assay: Apoptotic activity in human blood neutrophils after 48 hrs; type: functional; set-up: concentration or dose not given beside the values; how it was run: as §1
[4] = test system: Neutrophil; assay: Apoptotic activity in human blood neutrophils after 72 hrs; type: functional; set-up: concentration or dose not given beside the values; how it was run: as §1
[5] = Partition coefficient, log P of the compound; type: physicochemical; conditions: octanol/water
[6] = Binding affinity to DNA by methyl green/DNA displacement assay; conditions: Homo sapiens

SMILES: O=C1c2nccnc2C(=O)N1Cc1ccccc1
- pIC50 [1]: < 4.00

SMILES: C[C@H](c1ccccc1)N1C(=O)c2nccnc2C1=O
- pIC50 [1]: 4.10

SMILES: CC(C)c1cccc(C(C)C)c1N1C(=O)c2nccnc2C1=O
- pIC50 [1]: 4.70
- Activity [2]: 24.07%
- Activity [3]: 38.1%
- Activity [4]: 46.11%
- logP [5]: 4.2

SMILES: C[C@@H](c1ccccc1)N1C(=O)c2cccnc2C1=O
- pIC50 [1]: 4.04

SMILES: O=C1c2nccnc2C(=O)N1C12CC3CC(CC(C3)C1)C2
- pIC50 [1]: 4.74
- Activity [2]: 30.01%
- Activity [3]: 45.1%
- Activity [4]: 54.05%
- logP [5]: 1.8

SMILES: COc1ccc(CN2C(=O)c3nccnc3C2=O)cc1
- pIC50 [1]: < 4.00

SMILES: CCCCCc1ccc(N2C(=O)[C@@H]3C4C=CC(CC4)[C@@H]3C2=O)cc1
- pIC50 [1]: 5.00
- Activity [2]: 39.11%
- Activity [3]: 58.06%
- Activity [4]: 70.01%
- logP [5]: 4.2
- C50 [6]: 31 µg/mL

SMILES: O=c1c(O)c(-c2ccc(O)c(O)c2)oc2cc(O)cc(O)c12 [QUERCETIN]
- Activity [2]: 39.9%
- Activity [3]: 49.9%
- Activity [4]: 71.3%

SMILES: Cc1cccc(C)c1N1C(=O)[C@@H]2C3C=CC(CC3)[C@@H]2C1=O
- pIC50 [1]: 4.89
- Activity [2]: 38.4%
- Activity [3]: 53.2%
- Activity [4]: 67.98%
- logP [5]: 3.1
- C50 [6]: 53 µg/mL

SMILES: O=C1[C@@H]2C3C=CC(CC3)[C@@H]2C(=O)N1Cc1ccc(Cl)cc1
- pIC50 [1]: 4.29

SMILES: CCCCCc1ccc(N2C(=O)c3nccnc3C2=O)cc1
- pIC50 [1]: 4.80
- Activity [2]: 31.1%
- Activity [3]: 49.2%
- Activity [4]: 60%
- logP [5]: 3.8
- C50 [6]: 42 µg/mL

SMILES: C[C@@H](c1ccccc1)N1C(=O)c2nccnc2C1=O
- pIC50 [1]: 4.07

SMILES: CC(C)c1cccc(C(C)C)c1N1C(=O)c2ccccc2C1=O
- pIC50 [1]: 4.64
- Activity [2]: 15.56%
- Activity [3]: 30.2%
- Activity [4]: 39.1%
- logP [5]: 5.1

SMILES: CCN1C(=O)c2cccnc2C1=O
- pIC50 [1]: < 4.00

SMILES: CC(C)c1cccc(C(C)C)c1N1C(=O)c2cccnc2C1=O
- pIC50 [1]: 4.68
- Activity [2]: 19.1%
- Activity [3]: 32.77%
- Activity [4]: 41.62%
- logP [5]: 4.6

SMILES: CC(C)(C)N1C(=O)c2nccnc2C1=O
- pIC50 [1]: 4.49
- Activity [2]: 12%
- Activity [3]: 27.6%
- Activity [4]: 33.91%
- logP [5]: 0.9

SMILES: O=C1c2nccnc2C(=O)N1Cc1ccc(Cl)cc1
- pIC50 [1]: 4.06

SMILES: CCN1C(=O)c2nccnc2C1=O
- pIC50 [1]: < 4.00

SMILES: O=C1c2ccccc2C(=O)N1c1ccccc1 [N-PHENYL-PHTHALIMIDE]
- pIC50 [1]: 4.09

SMILES: Cc1cccc(C)c1N1C(=O)c2cccnc2C1=O
- pIC50 [1]: 4.70
- Activity [2]: 22.21%
- Activity [3]: 35%
- Activity [4]: 44.16%
- logP [5]: 3.2
- C50 [6]: 64 µg/mL

SMILES: O=C1[C@@H]2C3C=CC(CC3)[C@@H]2C(=O)N1c1ccc(C(F)(F)F)cc1
- pIC50 [1]: 4.12

SMILES: C[C@H](c1ccccc1)N1C(=O)c2cccnc2C1=O
- pIC50 [1]: 4.09

SMILES: Cc1cccc(C)c1N1C(=O)c2nccnc2C1=O
- pIC50 [1]: 4.74
- Activity [2]: 28%
- Activity [3]: 42.03%
- Activity [4]: 50.1%
- logP [5]: 2.7
- C50 [6]: 59 µg/mL

SMILES: COc1ccc(CN2C(=O)c3nccnc3C2=O)cc1OC
- pIC50 [1]: < 4.00

SMILES: O=C1[C@@H]2C3C=CC(CC3)[C@@H]2C(=O)N1C12CC3CC(CC(C3)C1)C2
- pIC50 [1]: 4.85
- Activity [2]: 35.5%
- Activity [3]: 53.2%
- Activity [4]: 68.11%
- logP [5]: 2.2
- C50 [6]: 69 µg/mL

SMILES: O=C1[C@@H]2C3C=CC(CC3)[C@@H]2C(=O)N1CCc1ccccc1
- pIC50 [1]: 4.06
- logP [5]: 2.5

SMILES: O=C1c2ccccc2C(=O)N1Cc1ccccc1
- pIC50 [1]: 4.00

SMILES: O=C1c2cccnc2C(=O)N1CCc1ccccc1
- pIC50 [1]: < 4.00

SMILES: C[C@@H](c1ccccc1)N1C(=O)[C@@H]2C3C=CC(CC3)[C@@H]2C1=O
- pIC50 [1]: 4.31

SMILES: O=C1[C@@H]2C3C=CC(CC3)[C@@H]2C(=O)N1c1ccccc1
- pIC50 [1]: 4.17

SMILES: CC(C)c1cccc(C(C)C)c1N1C(=O)[C@@H]2C3C=CC(CC3)[C@@H]2C1=O
- pIC50 [1]: 4.80
- Activity [2]: 32.4%
- Activity [3]: 49.11%
- Activity [4]: 59.2%
- logP [5]: 4.6

SMILES: O=C1c2nccnc2C(=O)N1c1ccccc1
- pIC50 [1]: 4.15

SMILES: O=C1c2cccnc2C(=O)N1Cc1ccc(Cl)cc1
- pIC50 [1]: 4.02

SMILES: CCCCCc1ccc(N2C(=O)c3cccnc3C2=O)cc1
- pIC50 [1]: 4.74
- Activity [2]: 32.11%
- Activity [3]: 47.05%
- Activity [4]: 57.87%
- logP [5]: 4.3
- C50 [6]: 49 µg/mL

SMILES: O=c1[nH]cc(F)c(=O)[nH]1 [FLUOROURACIL]
- pIC50 [1]: 6.70

SMILES: CC(C)(C)N1C(=O)c2cccnc2C1=O
- pIC50 [1]: 4.48
- Activity [2]: 11%
- Activity [3]: 25.07%
- Activity [4]: 30.23%
- logP [5]: 1.4

SMILES: O=C1[C@@H]2C3C=CC(CC3)[C@@H]2C(=O)N1c1ccc(Cl)cc1
- pIC50 [1]: 4.11

SMILES: O=C1c2ccccc2C(=O)N1C12CC3CC(CC(C3)C1)C2
- pIC50 [1]: 4.70
- Activity [2]: 21.11%
- Activity [3]: 34.66%
- Activity [4]: 42.01%
- logP [5]: 2.7

SMILES: COc1ccc(CN2C(=O)c3cccnc3C2=O)cc1
- pIC50 [1]: < 4.00

SMILES: O=C1c2ccccc2C(=O)N1CCc1ccccc1
- pIC50 [1]: 4.00

SMILES: O=C1c2cccnc2C(=O)N1c1ccccc1
- pIC50 [1]: 4.14

SMILES: COc1ccc(CN2C(=O)c3cccnc3C2=O)cc1OC
- pIC50 [1]: < 4.00

SMILES: CCN1C(=O)[C@@H]2C3C=CC(CC3)[C@@H]2C1=O
- pIC50 [1]: < 4.00
- logP [5]: 0.8

SMILES: O=C1c2cccnc2C(=O)N1C12CC3CC(CC(C3)C1)C2
- pIC50 [1]: 4.74
- Activity [2]: 31.1%
- Activity [3]: 46%
- Activity [4]: 56.1%
- logP [5]: 2.3

SMILES: O=C1c2cccnc2C(=O)N1Cc1ccccc1
- pIC50 [1]: < 4.00

SMILES: O=C1c2nccnc2C(=O)N1c1ccc(Cl)cc1
- pIC50 [1]: 4.07

SMILES: COc1ccc(CN2C(=O)[C@@H]3C4C=CC(CC4)[C@@H]3C2=O)cc1OC
- pIC50 [1]: 4.20

SMILES: O=C1[C@@H]2C3C=CC(CC3)[C@@H]2C(=O)N1Cc1ccccc1
- pIC50 [1]: 4.13
- logP [5]: 2.3

SMILES: O=C1c2nccnc2C(=O)N1c1ccc(C(F)(F)F)cc1
- pIC50 [1]: 4.10

SMILES: C[C@H](c1ccccc1)N1C(=O)[C@@H]2C3C=CC(CC3)[C@@H]2C1=O
- pIC50 [1]: 4.37

SMILES: O=C1c2nccnc2C(=O)N1CCc1ccccc1
- pIC50 [1]: < 4.00

SMILES: C[C@@H](c1ccccc1)N1C(=O)c2ccccc2C1=O
- pIC50 [1]: < 4.00

SMILES: O=C1c2cccnc2C(=O)N1c1ccc(C(F)(F)F)cc1
- pIC50 [1]: 4.06

SMILES: O=C1c2cccnc2C(=O)N1c1ccc(Cl)cc1
- pIC50 [1]: 4.04

SMILES: CC(C)(C)N1C(=O)[C@@H]2C3C=CC(CC3)[C@@H]2C1=O
- pIC50 [1]: 4.57
- Activity [2]: 12.82%
- Activity [3]: 29.76%
- Activity [4]: 35.64%
- logP [5]: 1.3

SMILES: COc1ccc(CN2C(=O)[C@@H]3C4C=CC(CC4)[C@@H]3C2=O)cc1
- pIC50 [1]: 4.17
